From PubChem BioAssay AID1296 (Columbia University Molecular Screening Center, 2008) come the findings set out here.

The structures appear in SMILES notation. The whole screen tested about 130,000 compounds, of which about 1,000 (0.77%) were called active. Not shown: some 1% with an inconclusive outcome.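 The calls were made as follows: active = activation at 2 µM above a set limit, confirmed on inspection of the cell images; inconclusive = above the set limit but not confirmed on image inspection; inactive = the rest.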 For the sample, actives were picked, then their nearest neighbours and some compounds at random.

The assay in a line: activators of insulin promoter-driven GFP, primary screen, imaging, TRM-6 cells, eGFP reporter, cell count (AID 1296).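 As to activation: share of cells whose green reporter signal exceeds an intensity cutoff.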 Particulars: at 2 µM; activation: stronger effect = higher value, plate-scaled: unstimulated 0, stimulated control 100; normalized cell count: measured here: cell count (toxicity). The essentials:
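material = TRM-6 human fetal islet cells, insulin promoter–eGFP reporter | input = 1,000 TRM-6 cells seeded per well | benchmarks = stimulated versus unstimulated wells as plate controls | measured by = automated fluorescence imaging of paraformaldehyde-fixed, Hoechst-counterstained cells, green channel | schedule = compound exposure 48 h, 37 °C | reagent = tamoxifen at 0.75 µM added at seeding for reporter induction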
As to `CC(C)COP(=O)(c1ccc(N(C)C)cc1)C(Nc1ccccc1)c1cccnc1` (stereo unspecified), the activation was 2.94% (inactive) and the normalized cell count was 145%.
Taken in the same sequence, the figures for `Cc1onc(C(=O)NN)c1C(=O)N1CCN(C(c2ccccc2)c2ccccc2)CC1` were -81.8% (inactive) and 29.3%.
Taken in the same sequence, the figures for `CCOC(=O)c1c(NC(=O)CSc2nnc(C)c(=O)[nH]2)sc2c1CCC2` were 8.33% (inactive) and 125%.
Regarding `COc1ccc(C)cc1Nc1nc(-c2c(C)[nH]c3ccccc23)cs1`, the activation is -3.7% (inactive) and the normalized cell count worked out at 68.8%.
Taken in the same sequence, the figures for `O=C(CSc1nnc(-c2ccoc2)o1)N1CCOCC1` were -9.09% (inactive) and 105%.
In the case of `Cc1nnc(SCc2cccc(Cl)c2)n(N)c1=O`, the activation is 508% (active) and the normalized cell count was 36.8%.
Taken in the same sequence, the figures for `Cc1ccc(C(C)(C)C)c(OCCCCN2CCCC2)c1` were -1.96% (inactive) and 97.2%.
Taken in the same sequence, the figures for `C=CCn1c(CCc2ccc(OC(C)C)cc2)n[nH]c1=S` were 0% (inactive) and 117%.
Taken in the same sequence, the figures for `CCCC1NC(=S)NC(C)=C1C(C)=O` (stereo unspecified) were 7.14% (inactive) and 103%.
For `Cn1nc(-c2ccccc2)c(-c2nc(-c3ccc(Cl)cc3)no2)c1Cl`, the activation is 471% (active) and the normalized cell count turned out to be 71.1%.
Taken in the same sequence, the figures for `c1ccc(CC2CCN(c3nc4ccccc4n4cnnc34)CC2)cc1` were -7.14% (inactive) and 111%.
Taken in the same sequence, the figures for `CC(CC(=O)O)C(=O)c1ccc(Cl)c([N+](=O)[O-])c1` (stereo unspecified) were 6.67% (inactive) and 136%.
`O=C(COc1ccc2c(C(F)(F)F)cc(=O)oc2c1)Nc1ccc2c(c1)OCCO2`: the activation is 2.7% (inactive) and the normalized cell count was found to be 112%.
Take `CSCCC(=O)N1CCCC(CNC(=O)c2ccccc2Cl)C1` (stereo unspecified): the activation is 7.14% (inactive) and the normalized cell count was found to be 83%.
Taken in the same sequence, the figures for `Cc1cs/c(=N\N=C\c2ccc(O)cc2)n1Cc1ccco1` were -7.69% (inactive) and 109%.
Taken in the same sequence, the figures for `O=Cc1cn(Cc2ccccc2)nc1-c1cccnc1` were 2.44% (inactive) and 212%.
On to `N#C/C(=C\C1=C(N2CCOCC2)C(=C\c2ccccc2)/CC1)C(=O)Nc1ccccc1F`, for which the activation was 525% [fluoresces] (active) and the normalized cell count amounted to 109%.
Taken in the same sequence, the figures for `CCN(CC(=O)NC(=O)NCc1ccccc1)Cc1nc2ccccc2c(=O)[nH]1` were 8.33% (inactive) and 68.7%.
Taken in the same sequence, the figures for `O=C(CCCN1C(=O)CCC1=O)Nc1ccc(Cl)c(C(F)(F)F)c1` were 444% (active) and 46.3%.
Taken in the same sequence, the figures for `CCOc1cc(/C=C2/C(=N)N3OC(C)=CC3=NC2=O)ccc1OC` were 6.67% (inactive) and 55.1%.
On to `O=C(Nc1ccncc1)c1c(F)cccc1F`, for which the activation is -5.26% (inactive) and the normalized cell count was 90.9%.
Taken in the same sequence, the figures for `O=C(Nc1ccccc1N1CCCCC1)c1cccc(F)c1` were 5.71% (inactive) and 92.9%.
Taken in the same sequence, the figures for `O=C1C(Cl)=C(N2CCOCC2)C(=O)N1c1ccccc1` were 0% (inactive) and 129%.
Taken in the same sequence, the figures for `CN(C)CCCCCN(C)Cc1cc2ccccc2o1` were 319% (active) and 86.1%.
Consider `Cc1nc(NC(=O)C2CCCCC2)sc1C`, for which the activation was 0% (inactive) and the normalized cell count came to 50%.
Taken in the same sequence, the figures for `CC(O)c1nc2ccccc2n1Cc1ccc([N+](=O)[O-])cc1` (stereo unspecified) were -2.94% (inactive) and 149%.
Taken in the same sequence, the figures for `CC(Sc1nncn1C)C(=O)Nc1cc(C(F)(F)F)ccc1N1CCOCC1` (stereo unspecified) were 0% (inactive) and 135%.
Take `O=C(CSCc1ccc([N+](=O)[O-])cc1)Nc1cccc(C(=O)Nc2ccccc2C(=O)O)c1`: the activation was 8.33% (inactive) and the normalized cell count was found to be 107%.
Taken in the same sequence, the figures for `COc1cccc(NC(=O)CN(C)C(C)C(=O)Nc2ccc(C#N)cc2)c1` (stereo unspecified) were 8.11% (inactive) and 96.1%.
On to `CCOc1ccc(N2C(=O)Nc3ccccc3C2(O)C(=O)NCc2ccco2)cc1` (stereo unspecified), for which the activation is 0% (inactive) and the normalized cell count turned out to be 74.7%.
For `CN1CCN(C(=O)/C(=C\c2ccc3c(c2)OCO3)NC(=O)c2cccs2)CC1`, the activation is -8.33% (inactive) and the normalized cell count stood at 121%.
With `Cc1cccc(C(=O)Nc2ccc(CC(=O)O)cc2)c1`, the activation was 226% (inactive) and the normalized cell count turned out to be 56.2%.
For the molecule `Cc1cccc(C(=O)Nc2ccc(C(=O)/C=C/c3cccs3)cc2)c1`, the activation is 9.3% (inactive) and the normalized cell count turned out to be 81.7%.
Taken in the same sequence, the figures for `O=C(Nc1ccccc1F)c1ccc(Cn2cc(Br)cn2)cc1` were 0% (inactive) and 118%.
Taken in the same sequence, the figures for `CCN(CC)CCn1c(/N=C/c2cc(Br)ccc2O)nc2ccccc21` were 149% (inactive) and 133%.
`O=C(COC(=O)c1cc(S(=O)(=O)N2CCCCC2)ccc1Cl)NCc1ccco1`: the activation was -5.56% (inactive) and the normalized cell count turned out to be 260%.
In the case of `Cc1ccccc1NC(=O)C(C)c1ccc(-c2ccccc2)c(F)c1` (stereo unspecified), the activation was -2.7% (inactive) and the normalized cell count was found to be 168%.
In the case of `CCCN1CC=C2C(C#N)=C(N)C(C#N)(C#N)C(c3cc(OC)ccc3OC)C2C1` (stereo unspecified), the activation is 178% (active) and the normalized cell count was 123%.
Taken in the same sequence, the figures for `Cc1nc2ccc(C(=O)N3CCSCC3)cc2s1` were 6.06% (inactive) and 60.2%.
Taken in the same sequence, the figures for `CC(C)CCNC(=O)CC1C(=O)N(Cc2ccccc2)C(C)c2nc3ccccc3n21` (stereo unspecified) were 127% (inactive) and 118%.
Taken in the same sequence, the figures for `COc1ccc(C)cc1NC(=O)CSc1ccc(Cl)cc1` were -5.56% (inactive) and 93.7%.
Regarding `Cc1ccc(S(=O)(=O)c2ccc(Cl)cc2)cc1S(=O)(=O)NC(C(=O)O)C(C)C` (stereo unspecified), the activation is 3.85% (inactive) and the normalized cell count is 127%.
Taken in the same sequence, the figures for `N#C/C(=C/c1ccc(N2CCCCC2)o1)C(=O)NCCc1c[nH]c2ccccc12` were 257% (active) and 92.9%.
Take `Cc1ccc(OC(=O)c2cc3ccccc3o2)cc1`: the activation was 79.3% (active) and the normalized cell count was determined as 174%.
Taken in the same sequence, the figures for `COc1ccc(C(=O)CSc2n[nH]c(N)n2)cc1` were 7.41% (inactive) and 116%.
Taken in the same sequence, the figures for `O=C(CN1CCOCC1)N1CCCc2c1c(=O)oc1ccc(OCc3ccccc3)cc21` were 21.5% (inactive) and 118%.
Taken in the same sequence, the figures for `CC(NC(=O)Nc1ccc2c(c1)OCO2)c1ccncc1` (stereo unspecified) were -5.26% (inactive) and 112%.
For `O=C(NC1CCCC1)C(NS(=O)(=O)c1ccc(Br)s1)c1ccccc1` (stereo unspecified), the activation is 107% (inactive) and the normalized cell count worked out at 72.4%.
In the case of `CC(CNC(=O)c1ccc(N)cc1)NC(=O)c1ccc(N)cc1` (stereo unspecified), the activation was 2.33% (inactive) and the normalized cell count was found to be 108%.
Taken in the same sequence, the figures for `O=C(Nc1cccc(Cl)c1)Nc1nnc(-c2ccccc2)o1` were 4.65% (inactive) and 60.8%.
Taken in the same sequence, the figures for `Cc1ccc(C(=O)N/C(=C/c2cccs2)C(=O)N2CCCCC2)cc1` were 0% (inactive) and 111%.
Taken in the same sequence, the figures for `CCC(C)NC(=O)c1nn(C)c(=O)c2ccccc12` (stereo unspecified) were -5.56% (inactive) and 169%.
For `O=C(Nc1ccccc1)OCc1cn(-c2ccc(Cl)cc2)nn1`, the activation was 6.06% (inactive) and the normalized cell count turned out to be 118%.
Taken in the same sequence, the figures for `Cn1c(SCC(=O)N2CCCc3ccccc32)nc2ccccc2c1=O` were 57.1% (inactive) and 100%.
Taken in the same sequence, the figures for `Cc1ccc(N/N=C2\COC(C)(C)CC2=O)cc1` were 7.14% (inactive) and 67.8%.
Regarding `Cc1ccc(S(=O)(=O)NC(=O)COc2ccccc2C)cc1`, the activation is -81.2% (inactive) and the normalized cell count turned out to be 150%.
Taken in the same sequence, the figures for `CCNC(=S)N(CCc1c(C)[nH]c2ccc(C)cc12)Cc1ccco1` were 340% (active) and 55.7%.
Taken in the same sequence, the figures for `Cc1ccc(-n2c(Cc3cccs3)nnc2SCC(=O)OC(C)C)cc1` were -7.69% (inactive) and 48%.
On to `Cn1cc(/C=C/c2nc3ccccc3c(=O)n2-c2cccc([N+](=O)[O-])c2)c2ccccc21`, for which the activation is -9.09% (inactive) and the normalized cell count worked out at 111%.
Taken in the same sequence, the figures for `CCOC(=O)c1c(NC(=O)C2CC=CCC2C(=O)O)sc(C)c1CC` (stereo unspecified) were -5.88% (inactive) and 110%.
`CN1CCC(OC(=O)COc2ccc(Cl)cc2Cl)CC1`: the activation is 453% (active) and the normalized cell count was 63.1%.
Taken in the same sequence, the figures for `CCN1CCN(C(C(=O)NC2CCCC2)c2cc3c(cc2[N+](=O)[O-])OCO3)CC1` (stereo unspecified) were 6.67% (inactive) and 84.9%.
Taken in the same sequence, the figures for `COC(=O)c1ccc(Cc2ccccc2)o1` were -92.9% (inactive) and 83.1%.
Taken in the same sequence, the figures for `COC(=O)c1ccc(COC(=O)c2c(C)nn(Cc3ccccc3Cl)c2Cl)o1` were 5.26% (inactive) and 164%.
In the case of `Cc1cc(C)c2c(n1)nn1c(N3CCN(c4cccc(Cl)c4)CC3)cc(C)nc21`, the activation is 141% (inactive) and the normalized cell count came to 99.8%.
With `N#CCC(=O)NC(=O)NCC1CC1`, the activation was 9.09% (inactive) and the normalized cell count worked out at 118%.
With `CCN(CCO)C(=S)Nc1cc(C(=O)OC)ccc1C(=O)OC`, the activation is 3.45% (inactive) and the normalized cell count came to 127%.
Taken in the same sequence, the figures for `CC1C/C(=N/NC(=O)c2cccs2)CC(C)(C)C1` (stereo unspecified) were 7.25% (inactive) and 112%.
Taken in the same sequence, the figures for `CCCn1nnnc1NC(=O)COc1ccc(Cl)cc1C` were 9.09% (inactive) and 95.5%.
Taken in the same sequence, the figures for `CCOc1ccc(S(=O)(=O)Nc2ccncc2)c(C)c1C` were -72.7% (inactive) and 133%.
On to `COc1ccc(OCC(=O)N2CCN(C(=O)COc3ccccc3)CC2)cc1`, for which the activation is 411% (active) and the normalized cell count was 70.2%.
Taken in the same sequence, the figures for `Cc1cccc(NC(=O)C2CC(=O)OC23CCCC3)c1` (stereo unspecified) were 7.14% (inactive) and 75.4%.
Taken in the same sequence, the figures for `CS(=O)(=O)N(CC(=O)Nc1ccc(Cl)c(Cl)c1)C1CCCCC1` were 5.71% (inactive) and 124%.
Taken in the same sequence, the figures for `O=C(CN(c1ccccc1)S(=O)(=O)c1ccc(Cl)cc1)Nc1ccccc1C(=O)N1CCCC1` were 93.5% (active) and 74.8%.
For `COC(=O)c1ccc(C(=O)OC)c(NC(=S)N2CCN(c3ccc(F)cc3)CC2)c1`, the activation is 403% (active) and the normalized cell count was 89.4%.
Take `Cc1ccnc(NC(=O)Cn2ccc([N+](=O)[O-])n2)c1`: the activation is 5.71% (inactive) and the normalized cell count was found to be 124%.
Taken in the same sequence, the figures for `CCCC(=O)C1CCN(Cc2ccccc2)CC1` were 0% (inactive) and 122%.
Taken in the same sequence, the figures for `CCn1c(Cc2cccs2)nnc1SCC(=O)c1ccc(C)cc1` were 433% (active) and 93.9%.
With `OCCNCCOc1ccc(Cl)c(Cl)c1`, the activation is -3.85% (inactive) and the normalized cell count came out at 86.5%.
Taken in the same sequence, the figures for `CCN(CC)CC1(O)CCN(C(=O)c2ccc(Cl)c(Cl)c2)CC1` were 275% (active) and 33.3%.
Taken in the same sequence, the figures for `Cc1ccc(/C=C(\C#N)C(=O)Nc2cccc3ncccc23)o1` were 2.7% (inactive) and 106%.
As to `CCOC(=O)N1CCN(C(=O)COc2ccc(Cl)cc2C)CC1`, the activation is 193% (inactive) and the normalized cell count is 63.4%.
Taken in the same sequence, the figures for `COc1ccc(C2CC(c3cccs3)Nc3nnnn32)cc1` (stereo unspecified) were -78.6% (inactive) and 120%.
Taken in the same sequence, the figures for `COC(=O)c1ccc(CSc2ccccc2C)o1` were 230% (active) and 122%.
As for `COC(=O)Nc1sc2nc(C)cc(C)c2c1-n1cccc1`, the activation is -3.7% (inactive) and the normalized cell count is 74.8%.
Taken in the same sequence, the figures for `O=C(CN1C(=O)NC2(CCCCCC2)C1=O)NC1CC1` were 542% (active) and 78.5%.
Taken in the same sequence, the figures for `CC1CCCN(CCOCCOc2ccccc2-c2ccccc2)C1` (stereo unspecified) were 7.14% (inactive) and 133%.
With `Cc1nn(C)c(Oc2ccccc2)c1[N+](=O)[O-]`, the activation is 7.04% (inactive) and the normalized cell count was 55.2%.
